# Reference: ChEMBL document CHEMBL2016554, “Synthesis, biological evaluation and molecular docking studies of 1,3,4-oxadiazole derivatives as potential immunosuppressive agents” (Bioorg Med Chem, 2012)
# Experiments:
# [1] = target: T1, Phosphatidylinositol 4,5-bisphosphate 3-kinase catalytic subunit delta isoform (Homo sapiens, UniProt O00329); assay: Inhibition of PI3Kdelta expressed in cells co-expressing N-terminal His-tagged human p85a using L-alpha-phosphatidylinositol substrate by TLC based phosphor imaging; format: cell-based
# T1 sequence (O00329 whole entry): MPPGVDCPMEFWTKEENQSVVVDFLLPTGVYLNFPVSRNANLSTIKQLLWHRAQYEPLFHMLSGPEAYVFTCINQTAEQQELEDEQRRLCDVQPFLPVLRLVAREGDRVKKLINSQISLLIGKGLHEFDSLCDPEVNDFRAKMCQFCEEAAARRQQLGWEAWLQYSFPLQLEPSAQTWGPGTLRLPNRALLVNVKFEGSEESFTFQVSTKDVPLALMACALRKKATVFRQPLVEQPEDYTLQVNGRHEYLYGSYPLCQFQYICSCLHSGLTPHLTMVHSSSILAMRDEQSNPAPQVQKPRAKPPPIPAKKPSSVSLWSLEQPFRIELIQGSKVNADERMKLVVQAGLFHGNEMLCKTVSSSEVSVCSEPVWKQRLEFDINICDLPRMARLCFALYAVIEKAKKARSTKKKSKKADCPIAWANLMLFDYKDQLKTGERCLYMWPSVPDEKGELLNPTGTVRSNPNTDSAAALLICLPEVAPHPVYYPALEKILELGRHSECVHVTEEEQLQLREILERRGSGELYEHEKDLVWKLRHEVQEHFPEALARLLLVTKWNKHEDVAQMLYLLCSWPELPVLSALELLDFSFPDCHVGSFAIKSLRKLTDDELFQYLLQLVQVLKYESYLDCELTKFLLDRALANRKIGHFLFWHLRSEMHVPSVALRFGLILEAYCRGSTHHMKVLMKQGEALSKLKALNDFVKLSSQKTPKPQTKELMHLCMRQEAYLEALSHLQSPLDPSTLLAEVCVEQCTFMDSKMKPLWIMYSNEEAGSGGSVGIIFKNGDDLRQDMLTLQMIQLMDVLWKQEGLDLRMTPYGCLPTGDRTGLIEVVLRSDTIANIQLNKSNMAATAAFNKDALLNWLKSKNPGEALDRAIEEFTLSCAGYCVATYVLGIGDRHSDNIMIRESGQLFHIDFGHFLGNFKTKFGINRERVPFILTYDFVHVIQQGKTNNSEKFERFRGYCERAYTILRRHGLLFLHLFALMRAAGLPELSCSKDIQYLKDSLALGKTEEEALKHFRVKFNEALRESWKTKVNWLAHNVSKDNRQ
# [2] = Immunosuppressive activity in BALB/c mouse lymph node cells assessed as inhibition of concanavalin A-stimulated cell proliferation at 1 uM administered 24 hrs post concanavalin A stimulation and measured 72 hrs after compound dosing by MTT assay; format: functional
# Summary of the method: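 BALB/c mouse lymph node cells, 5 × 10^5 per well, stimulated with 5 µg/mL ConA for 24 h, then left untreated or given compound at 1 µM for 72 h. MTT added 4 h before the end, formazan dissolved in DMSO, OD570 read. Inhibition = (control OD570 − compound OD570)/control OD570 × 100, with untreated cells as control. Values are means of three experiments.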
# [3] = Cytotoxicity against BALB/c mouse lymph node cells at 10 uM after 24 hrs MTT assay
# [4] = Inhibition of N-terminal His-tagged bovine PI3Kgamma expressed in Sf21 cells using L-alpha-phosphatidylinositol substrate by TLC based phosphor imaging; set-up: species or system Bos taurus
# [5] = target: Phosphatidylinositol 4,5-bisphosphate 3-kinase catalytic subunit alpha isoform (Mus musculus, UniProt P42337); assay: Inhibition of mouse wild type PI3Kalpha expressed in Sf21 cells co-expressing N-terminal His-tagged human p85a using L-alpha-phosphatidylinositol substrate by TLC based phosphor imaging
# Sequence of Phosphatidylinositol 4,5-bisphosphate 3-kinase catalytic subunit alpha isoform (P42337 whole entry, canonical isoform): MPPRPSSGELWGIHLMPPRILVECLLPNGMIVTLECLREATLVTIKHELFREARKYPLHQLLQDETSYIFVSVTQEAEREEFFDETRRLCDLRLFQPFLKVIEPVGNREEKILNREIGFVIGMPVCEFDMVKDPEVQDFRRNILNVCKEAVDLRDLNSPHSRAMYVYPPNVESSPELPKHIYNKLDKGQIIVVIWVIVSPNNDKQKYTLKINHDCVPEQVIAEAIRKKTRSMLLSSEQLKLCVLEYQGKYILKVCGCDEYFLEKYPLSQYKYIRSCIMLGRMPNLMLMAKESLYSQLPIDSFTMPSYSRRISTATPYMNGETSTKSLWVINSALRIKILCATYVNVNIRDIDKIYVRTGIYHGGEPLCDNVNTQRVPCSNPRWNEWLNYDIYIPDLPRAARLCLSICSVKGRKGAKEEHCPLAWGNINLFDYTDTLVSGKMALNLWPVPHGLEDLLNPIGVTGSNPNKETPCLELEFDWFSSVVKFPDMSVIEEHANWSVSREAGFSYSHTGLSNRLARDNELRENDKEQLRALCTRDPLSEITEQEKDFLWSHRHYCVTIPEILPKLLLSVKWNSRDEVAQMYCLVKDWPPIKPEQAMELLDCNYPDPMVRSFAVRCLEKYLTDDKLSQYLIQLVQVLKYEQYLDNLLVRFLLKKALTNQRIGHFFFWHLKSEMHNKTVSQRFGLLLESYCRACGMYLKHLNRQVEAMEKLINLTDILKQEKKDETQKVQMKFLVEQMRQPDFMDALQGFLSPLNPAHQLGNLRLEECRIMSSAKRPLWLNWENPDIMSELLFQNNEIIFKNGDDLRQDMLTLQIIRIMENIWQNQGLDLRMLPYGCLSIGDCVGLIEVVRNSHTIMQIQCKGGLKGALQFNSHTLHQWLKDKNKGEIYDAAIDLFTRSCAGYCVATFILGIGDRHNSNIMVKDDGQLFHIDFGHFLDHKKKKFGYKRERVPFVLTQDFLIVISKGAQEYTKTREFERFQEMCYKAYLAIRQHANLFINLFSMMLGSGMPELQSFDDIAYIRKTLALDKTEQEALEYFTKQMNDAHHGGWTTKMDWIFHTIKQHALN
# [6] = target: Phosphatidylinositol 4,5-bisphosphate 3-kinase catalytic subunit beta isoform (Homo sapiens, UniProt P42338); assay: Inhibition of human wild type PI3Kbeta expressed in Sf21 cells co-expressing N-terminal His-tagged human p85a using L-alpha-phosphatidylinositol substrate by TLC based phosphor imaging
# Sequence of Phosphatidylinositol 4,5-bisphosphate 3-kinase catalytic subunit beta isoform (P42338 whole entry, canonical isoform): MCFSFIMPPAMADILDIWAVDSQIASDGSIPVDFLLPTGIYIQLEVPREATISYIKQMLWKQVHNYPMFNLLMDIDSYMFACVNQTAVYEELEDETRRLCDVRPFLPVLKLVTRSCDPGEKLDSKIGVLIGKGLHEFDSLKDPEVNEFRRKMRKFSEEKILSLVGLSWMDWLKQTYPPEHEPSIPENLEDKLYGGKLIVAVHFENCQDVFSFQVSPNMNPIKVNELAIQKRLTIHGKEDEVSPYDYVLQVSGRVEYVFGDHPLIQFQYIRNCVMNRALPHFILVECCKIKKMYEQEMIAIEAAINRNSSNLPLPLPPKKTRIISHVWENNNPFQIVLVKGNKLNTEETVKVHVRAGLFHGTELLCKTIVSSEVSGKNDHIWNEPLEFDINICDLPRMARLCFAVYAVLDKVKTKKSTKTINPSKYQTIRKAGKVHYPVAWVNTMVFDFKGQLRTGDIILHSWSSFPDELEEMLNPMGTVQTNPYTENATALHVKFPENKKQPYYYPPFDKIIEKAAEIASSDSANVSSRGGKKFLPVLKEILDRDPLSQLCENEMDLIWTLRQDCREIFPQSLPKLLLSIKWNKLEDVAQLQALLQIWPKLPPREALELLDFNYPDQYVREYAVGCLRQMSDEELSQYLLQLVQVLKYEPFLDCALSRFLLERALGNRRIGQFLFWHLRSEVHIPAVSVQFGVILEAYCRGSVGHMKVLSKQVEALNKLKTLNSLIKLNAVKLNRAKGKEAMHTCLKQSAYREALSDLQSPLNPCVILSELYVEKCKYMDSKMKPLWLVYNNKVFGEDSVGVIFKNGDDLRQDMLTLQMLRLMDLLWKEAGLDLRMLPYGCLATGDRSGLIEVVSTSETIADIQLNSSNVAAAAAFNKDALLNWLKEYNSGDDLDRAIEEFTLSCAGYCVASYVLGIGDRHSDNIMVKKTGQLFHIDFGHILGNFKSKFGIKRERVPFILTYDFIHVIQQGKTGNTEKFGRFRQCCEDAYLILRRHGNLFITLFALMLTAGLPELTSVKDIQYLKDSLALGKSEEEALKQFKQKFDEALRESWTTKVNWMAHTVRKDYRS
# [7] = Induction of apoptosis in BALB/c mouse concanavalin A-stimulated lymph node cells assessed as early apoptotic cells at 1 uM administered 24 hrs post concanavalin A stimulation and measured 24 hrs after by Annexin-V-FITC/propidium iodide staining based flow cytometry (reference value: 4.52 %); format: functional
# [8] = Induction of apoptosis in BALB/c mouse concanavalin A-stimulated lymph node cells assessed as late apoptotic cells at 1 uM administered 24 hrs post concanavalin A stimulation and measured 24 hrs after by Annexin-V-FITC/propidium iodide staining based flow cytometry (reference value: 17.49 %); format: functional
# [9] = Induction of apoptosis in BALB/c mouse concanavalin A-stimulated lymph node cells assessed as early apoptotic cells at 4 uM administered 24 hrs post concanavalin A stimulation and measured 24 hrs after by Annexin-V-FITC/propidium iodide staining based flow cytometry (reference value: 4.52 %); format: functional
# [10] = Induction of apoptosis in BALB/c mouse concanavalin A-stimulated lymph node cells assessed as late apoptotic cells at 4 uM administered 24 hrs post concanavalin A stimulation and measured 24 hrs after by Annexin-V-FITC/propidium iodide staining based flow cytometry (reference value: 17.49 %); format: functional
# [11] = Induction of apoptosis in BALB/c mouse concanavalin A-stimulated lymph node cells assessed as early apoptotic cells at 16 uM administered 24 hrs post concanavalin A stimulation and measured 24 hrs after by Annexin-V-FITC/propidium iodide staining based flow cytometry (reference value: 4.52 %); format: functional
# [12] = Induction of apoptosis in BALB/c mouse concanavalin A-stimulated lymph node cells assessed as late apoptotic cells at 16 uM administered 24 hrs post concanavalin A stimulation and measured 24 hrs after by Annexin-V-FITC/propidium iodide staining based flow cytometry (reference value: 17.49 %); format: functional
# Mus musculus = assay: Induction of apoptosis in BALB/c mouse concanavalin A-stimulated lymph node cells assessed as late apoptotic cells administered 24 hrs post concanavalin A stimulation and measured 24 hrs after by Annexin-V-FITC/propidium iodide staining based flow cytometry; format: functional
Compound,inhibition (INH) [2],OD [3],other results
O=c1cc(N2CCOCC2)oc2c(-c3ccccc3)cccc12 [LY-294002],–,–,IC50 [1]: 0.57 µM
COc1ccc(-c2nnc(SCc3cccc(C)c3)o2)c(O)c1,16.28%,1.12,–
Cc1ccc(-c2nnc(SCc3ccc([N+](=O)[O-])cc3)o2)c(O)c1,38.76%,0.89,IC50 [4]: 0.31 µM; IC50 [5]: 54.9 µM; IC50 [6]: > 100 µM; IC50 [1]: 25.6 µM; Activity [7]: 6.26%; Activity [8]: 26.59%; Activity [9]: 6.69%; Activity [10]: 27.4%; Activity [11]: 2.16%; Activity [12]: 96.35%; Activity (Mus musculus): Dose-dependent effect
COc1ccc(-c2nnc(SCc3ccccc3[N+](=O)[O-])o2)c(O)c1,3.96%,0.91,–
COc1ccc(CSc2nnc(-c3ccc(C)cc3O)o2)cc1,13.67%,0.83,–
Cc1ccc(CSc2nnc(-c3ccc(C)cc3O)o2)cc1,11.42%,0.65,–
COc1cccc(CSc2nnc(-c3ccc(C)cc3O)o2)c1,20.59%,0.87,IC50 [4]: 2.59 µM; IC50 [5]: 1.97 µM; IC50 [6]: 13.6 µM; IC50 [1]: > 100 µM
Cc1ccc(-c2nnc(SCc3ccc(F)cc3)o2)c(O)c1,4.5%,0.82,–
COc1ccc(-c2nnc(SCc3ccccc3)o2)c(O)c1,4.5%,0.81,–
COc1ccc(-c2nnc(SCc3cccc([N+](=O)[O-])c3)o2)c(O)c1,19.33%,0.86,IC50 [4]: 2.47 µM; IC50 [5]: 17.9 µM; IC50 [6]: > 100 µM; IC50 [1]: 29.7 µM
COc1cccc(CSc2nnc(-c3ccc(OC)cc3O)o2)c1,11.06%,0.71,–
Cc1ccc(-c2nnc(SCc3ccc(Cl)cc3)o2)c(O)c1,13.4%,0.75,–
Cc1ccc(-c2nnc(SCc3ccccc3F)o2)c(O)c1,-6.92%,0.82,–
COc1ccc(-c2nnc(SCc3ccc(Cl)cc3)o2)c(O)c1,11.96%,0.87,–
Cc1ccc(-c2nnc(SCc3cccc([N+](=O)[O-])c3)o2)c(O)c1,-4.36%,0.81,–
COc1ccc(-c2nnc(SCc3ccc(C)cc3)o2)c(O)c1,6.29%,0.9,–
COc1ccc(-c2nnc(SCc3ccc([N+](=O)[O-])cc3)o2)c(O)c1,14.39%,0.83,–
COc1ccc(-c2nnc(SCc3ccccc3Cl)o2)c(O)c1,17.36%,0.89,–
Cc1ccc(-c2nnc(SCc3ccccc3[N+](=O)[O-])o2)c(O)c1,11.42%,0.74,–
COc1ccc(CSc2nnc(-c3ccc(OC)cc3O)o2)cc1,11.33%,0.75,–
Cc1ccc(C(=O)O)c(O)c1,3.52%,–,–
Cc1ccc(-c2nnc(SCc3ccccc3Cl)o2)c(O)c1,8.99%,0.79,–
COc1ccc(-c2nnc(SCc3ccc(F)cc3)o2)c(O)c1,29.32%,0.87,IC50 [4]: 0.98 µM; IC50 [5]: 31.2 µM; IC50 [6]: > 100 µM; IC50 [1]: 11.5 µM
Cc1ccc(-c2nnc(SCc3cccc(Cl)c3)o2)c(O)c1,-0.72%,0.7,–
COc1ccc(-c2nnc(SCc3ccccc3F)o2)c(O)c1,34.35%,0.79,IC50 [4]: 0.59 µM; IC50 [5]: 33.9 µM; IC50 [6]: 51.8 µM; IC50 [1]: 19 µM
Cc1ccc(-c2nnc(SCc3ccccc3)o2)c(O)c1,9.08%,0.86,–
C/C=C/C[C@@H](C)[C@@H](O)[C@H]1C(=O)N[C@@H](CC)C(=O)N(C)CC(=O)N(C)[C@@H](CC(C)C)C(=O)N[C@@H](C(C)C)C(=O)N(C)[C@@H](CC(C)C)C(=O)N[C@@H](C)C(=O)N[C@H](C)C(=O)N(C)[C@@H](CC(C)C)C(=O)N(C)[C@@H](CC(C)C)C(=O)N(C)[C@@H](C(C)C)C(=O)N1C [CYCLOSPORINE],69.77%,–,–
COc1ccc(-c2nnc(SCc3cccc(Cl)c3)o2)c(O)c1,22.03%,0.9,IC50 [4]: 1.87 µM; IC50 [5]: 15.4 µM; IC50 [6]: 43.7 µM; IC50 [1]: > 100 µM
COc1ccc(C(=O)O)c(O)c1 [4-METHOXYSALICYLIC ACID],7.34%,–,–
Cc1cccc(CSc2nnc(-c3ccc(C)cc3O)o2)c1,5.22%,0.8,–
